Columns and labels:
Assay type in all cases: functional, Homo sapiens
[1] = tested on: K562; test: Rhodamine-123 accumulation in K562 cells with or without expression of PGP protein at a concentration of 0.01 uM
How it was run: (§1)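 K562R (adriamycin-resistant, Pgp-expressing) cells, kept under continuous 10^-6 M adriamycin, were washed twice and suspended at 10⁶ cells/mL in RPMI. Modulator was added for 15 min at 37 °C, then rhodamine-123 at 0.05 µg/mL final for 1 h at 37 °C. Fluorescence at […] was read by flow cytometry in arbitrary units, as the mean of at least 3 independent experiments.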

[2] = tested on: K562; test: Rhodamine-123 accumulation in K562 cells with or without expression of PGP protein at a concentration of 1 uM; how it was run: as §1
[3] = tested on: K562; test: Rhodamine-123 accumulation in K562 cells with or without expression of PGP protein at a concentration of 1 nM; how it was run: as §1
[4] = tested on: K562; test: Rhodamine-123 accumulation in K562 cells with or without expression of PGP protein at a concentration of 0.1 uM; how it was run: as §1

Structure (SMILES)	Rhodamine-123 accumulation [1]	Rhodamine-123 accumulation [2]	Rhodamine-123 accumulation [3]	Rhodamine-123 accumulation [4]
O=C(c1cc(=O)c2c(O)cccc2o1)N1CCN(Cc2ccccc2)CC1	72 arbitrary units	136 arbitrary units	45 arbitrary units	95 arbitrary units
COc1cc(OC)c2c(c1)O/C(=C\c1ccccc1)C2=O	178 arbitrary units	249 arbitrary units	40 arbitrary units	203 arbitrary units
O=C(c1ccccc1)N1CCN(C(=O)c2cc(=O)c3c(O)cccc3o2)CC1	45 arbitrary units	42 arbitrary units	38 arbitrary units	47 arbitrary units
O=C(c1cc(=O)c2c(O)cccc2o1)N1CCN(c2ccccc2)CC1	40 arbitrary units	82 arbitrary units	39 arbitrary units	57 arbitrary units
COc1cc(OC)c2c(O)c(-c3ccccc3)cnc2c1	43 arbitrary units	82 arbitrary units	36 arbitrary units	55 arbitrary units
O=C(NCc1ccc(Cl)cc1)c1cc(=O)c2c(O)cccc2o1	42 arbitrary units	46 arbitrary units	50 arbitrary units	45 arbitrary units
CN1CCN(C(=O)c2cc(=O)c3c(O)cccc3o2)CC1	134 arbitrary units	207 arbitrary units	76 arbitrary units	138 arbitrary units
O=C(c1cc(=O)c2c(O)cccc2o1)N1CCCCC1	46 arbitrary units	45 arbitrary units	43 arbitrary units	44 arbitrary units
CC(=O)N1CCN(C(=O)c2cc(=O)c3c(O)cccc3o2)CC1	43 arbitrary units	38 arbitrary units	41 arbitrary units	37 arbitrary units
O=C(c1cc(=O)c2c(O)cccc2o1)N1CCOCC1	41 arbitrary units	42 arbitrary units	39 arbitrary units	44 arbitrary units
CCN1CCN(C(=O)c2cc(=O)c3c(O)cccc3o2)CC1	44 arbitrary units	85 arbitrary units	40 arbitrary units	47 arbitrary units
COc1cc(OC)c2c(=O)c(-c3ccccc3)coc2c1 [5,7-DIMETHOXYISOFLAVONE]	54 arbitrary units	49 arbitrary units	40 arbitrary units	46 arbitrary units
C/C=C/C[C@@H](C)[C@@H](O)[C@H]1C(=O)N[C@@H](CC)C(=O)N(C)CC(=O)N(C)[C@@H](CC(C)C)C(=O)N[C@@H](C(C)C)C(=O)N(C)[C@@H](CC(C)C)C(=O)N[C@@H](C)C(=O)N[C@H](C)C(=O)N(C)[C@@H](CC(C)C)C(=O)N(C)[C@@H](CC(C)C)C(=O)N(C)[C@@H](C(C)C)C(=O)N1C [CYCLOSPORINE]	80 arbitrary units	102 arbitrary units	72 arbitrary units	87 arbitrary units
